Measured values: ChEMBL document CHEMBL1141259, “Cytotoxic ent-kauranoids from the medicinal plant Isodon xerophilus” (J Nat Prod, 2007)

Assays:
Assay type in all cases: functional, cell-based
K562 = assay: Cytotoxicity against human K562 cells after 48 hrs; conditions: K562, 48 h
Procedure, shortened: (§1)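 Human lines obtained from Shanghai Cell Bank and kept in RPMI1640 with hormone-free 15% heat-inactivated FBS, 2 mM glutamine, 100 U/mL penicillin G and 100 µg/mL streptomycin. Seeded in 96-well plates at 5 × 10^4 cells/mL (K562) or 4 × 10^4 cells/mL (MKN45, HepG2). Exposed to compounds for 48 h, then viability was read by CCK-8 at 450 and 650 nm. IC50 is from triplicate experiments.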

HepG2 = assay: Cytotoxicity against human HepG2 cells after 48 hrs; conditions: HepG2, 48 h; procedure, shortened: as §1
MKN-45 = assay: Cytotoxicity against human MKN45 cells after 48 hrs; conditions: MKN-45, 48 h; procedure, shortened: as §1

| Compound | IC50 (K562) [µM] | IC50 (HepG2) [µM] | IC50 (MKN-45) [µM] |
| --- | --- | --- | --- |
| COC[C@@H]1C(=O)[C@]23[C@H](O)[C@H]1C[C@H](OC(C)=O)[C@H]2[C@]12CCCC(C)(C)[C@H]1[C@H](O)[C@]3(O)OC2 [XEROPHILUSIN X1] | 1.5 | 1.9 | 3.9 |
| C=C1C(=O)[C@]23[C@H](O)[C@H]1C[C@H](OC(C)=O)[C@H]2[C@]12CCCC(C)(C)[C@H]1C(=O)[C@]3(O)[C@H]2O [XEROPHILUSIN F] | 4.3 | 4.9 | > 10 |
| C=C1[C@@H](OC(C)=O)[C@]23[C@H](O)[C@H]1CC[C@H]2[C@]12CCCC(C)(C)[C@H]1[C@H](OC(C)=O)[C@]3(O)OC2 [RABDOTERNIN C] | > 10 | > 10 | > 10 |
| C=C1C(=O)[C@]23C[C@H]1C[C@@H](O)[C@@H]2[C@@]1(CCC[C@@](C)(COC(C)=O)[C@H]1C=O)COC3=O [TRICHORABDAL B] | > 10 | > 10 | > 10 |
| C=C1C(=O)[C@@]23[C@@H]4O[C@H]5O[C@@]2(O)[C@@H](O)[C@@H]2C(C)(C)CCC[C@]52[C@@H]3[C@@H](O)C[C@@H]14 [MACROCALIN B] | > 10 | > 10 | > 10 |
| C=C1C(=O)[C@]23[C@H](O)[C@H]1CC[C@H]2[C@@]12CCC[C@@]4(C)CO[C@H]1O[C@@]3(O)[C@@H](O)[C@H]42 [XEROPHILUSIN D] | 9 | 4.2 | 3.9 |
| C=C1C(=O)[C@]23C[C@H]1CC[C@H]2[C@@]12CO[C@@]3(O)[C@@H](O)[C@@H]1[C@](C)(COC(C)=O)CC[C@H]2O [XEROPHILUSIN H] | > 10 | > 10 | > 10 |
| C=C1C(=O)[C@]23[C@H](O)[C@H]1C[C@H](O)[C@H]2[C@]12CCCC(C)(C)[C@H]1C(=O)[C@]3(O)[C@H]2O [PHYLLOSTACHYSIN A] | 6.6 |  | 3 |
| C=C1C(=O)[C@]23[C@H](O)[C@H]1CC[C@H]2[C@]12[C@H](O)CCC(C)(C)[C@H]1[C@H](O)[C@]3(O)O[C@@H]2O [HEBEIRUBESCENSINS G] | 5.3 | > 10 | > 10 |
| C=C1C(=O)[C@]23[C@H](O)[C@H]1C[C@H](OC(C)=O)[C@H]2[C@]12CCCC(C)(C)[C@H]1[C@H](O)[C@]3(O)OC2 [XEROPHILUSIN K] | 1.4 | 2.2 | 5.6 |
| C=C1C(=O)[C@]23[C@H](O)[C@H]1CC[C@H]2[C@@]12C(OC)O[C@@]3(O)[C@@H](O)[C@@H]1C(C)(C)CC[C@H]2O (stereo not given in full) [RABDOTERNIN E] | 2.4 | > 10 | > 10 |
| C=C1C(=O)[C@]23[C@H](O)[C@H]1CC[C@H]2[C@]12CCCC(C)(C)[C@H]1[C@H](O)[C@]3(O)OC2=O [XEROPHILUSIN N] | 1.2 | > 10 | 4.8 |
| C=C1C(=O)[C@]23C[C@H]1CC[C@H]2[C@@]12CO[C@@]3(O)[C@@H](O)[C@@H]1[C@](C)(COC(C)=O)[C@@H](O)C[C@H]2O [MAOECRYSTAL I] | > 10 | > 10 | 1.3 |
| C=C1C(=O)[C@]23[C@H](O)[C@H]1C[C@H](OC(C)=O)[C@H]2[C@]12CCCC(C)(C)[C@H]1[C@H](O)[C@]3(O)O[C@@H]2OC [XEROPHILUSIN XII] | 3.6 | 4.9 | 2.1 |
| C=C1C(=O)[C@]23C[C@H]1CC[C@H]2[C@@]12CO[C@@]3(O)[C@@H](O)[C@@H]1C(C)(C)CC[C@H]2O [XEROPHILUSIN I] | 7.6 | 4 | 6.2 |
| CC(=O)O[C@H]1C[C@H]2C3=C(O[C@]4(CC3)C(=O)[C@@]35[C@@H]6O[C@H]7O[C@@]3(O)[C@@H](O)[C@@H]3C(C)(C)CCC[C@@]73[C@@H]5[C@@H](OC(C)=O)C[C@H]64)[C@@]34[C@@H]2O[C@H]2O[C@@]3(O)[C@@H](O)[C@@H]3C(C)(C)CCC[C@]23[C@H]14 [enanderinanin J] | > 10 | > 10 | > 10 |

| Compound | IC50 (K562) [µM] | IC50 (HepG2) [µM] | IC50 (MKN-45) [µM] |
| --- | --- | --- | --- |
| C=C1C(=O)[C@]23[C@H](O)[C@H]1C[C@H](O)[C@H]2[C@@]12CO[C@@]3(O)[C@@H](O)[C@@H]1[C@](C)(COC(C)=O)CC[C@H]2O [XEROPHILUSIN VI] | > 10 | > 10 | > 10 |
| C=C1C(=O)[C@]23[C@H](O)[C@H]1C[C@H](O)[C@H]2[C@]12CCCC(C)(C)[C@H]1[C@H](O)[C@]3(O)OC2 [ROSTHORIN A] | 0.33 | 6.4 | 5.4 |
| C=C1C(=O)[C@]23[C@H](O)[C@H]1CC[C@H]2[C@@]12C(O)O[C@@]3(O)[C@@H](O)[C@@H]1C(C)(C)CC[C@H]2O (stereo not given in full) [HEBEIRUBESCENSINS H] | 5.3 | > 10 | > 10 |
| C=C1C(=O)[C@]23[C@H](O)[C@H]1CC[C@H]2[C@@]12CO[C@@]3(O)[C@@H](O)[C@@H]1[C@](C)(COC(C)=O)CC[C@H]2O [xerophilusin G] | > 10 | > 10 | > 10 |
| C=C1C(=O)[C@@]23[C@@H]4OC5O[C@@]2(O)[C@@H](O)[C@@H]2C(C)(C)CC[C@@H](O)[C@]52[C@@H]3CC[C@@H]14 [PONICIDIN] | 1.3 | 0.96 | > 10 |
| C=C1C(=O)[C@]23[C@H](O)[C@H]1C[C@H](O)[C@H]2[C@]1(C=O)CCCC(C)(C)[C@H]1C(=O)[C@@H]3O [XEROPHILUSINE I] | 0.04 | 0.19 | 2.8 |
| C=C1C(=O)[C@]23[C@H](O)[C@H]1C[C@H](O)[C@H]2[C@]12CCCC(C)(C)[C@H]1[C@H](O)[C@]3(O)O[C@@H]2OC [XEROPHILUSIN XI] | > 10 | > 10 | > 10 |
| C=C1[C@@H](O)[C@]23[C@H](O)[C@H]1CC[C@H]2[C@@]12CO[C@@]3(O)[C@@H](O)[C@@H]1[C@](C)(CO)CC[C@H]2O [XEROPHILUSIN V] | > 10 | > 10 | > 10 |
| C=C1[C@@H](O)[C@]23[C@H](O)[C@H]1C[C@H](O)[C@H]2[C@]12CCCC(C)(C)[C@H]1[C@H](OC(C)=O)[C@]3(O)OC2 [RABDOTERNIN D] | > 10 | > 10 | > 10 |
| C=C1C(=O)[C@@]23[C@@H]4O[C@H]5O[C@@]2(O)[C@@H](O)[C@@H]2C(C)(C)CCC[C@]52[C@@H]3[C@@H](OC(C)=O)C[C@@H]14 [XEROPHILUSIN A] | 1.6 | > 10 | > 10 |
| C=C1C(=O)[C@@]23C(=O)[C@@H](O)[C@@H]4C(C)(C)CCC[C@@]4(C=O)[C@@H]2[C@@H](O)C[C@@H]1[C@H]3O [XEROPHILUSIN II] | 1 | 4.5 | > 10 |
| C=C1C(=O)[C@]23[C@H](O)[C@H]1CC[C@H]2[C@]12CCC[C@@](C)(CO)[C@H]1[C@H](O)[C@]3(O)OC2 [XEROPHILUSIN IV] | > 10 | > 10 | > 10 |
| C=C1[C@@H]2C[C@H](OC(C)=O)[C@H]3[C@]45CCCC(C)(C)[C@H]4[C@H](OC(C)=O)[C@](O)(OC5)[C@]3([C@@H]2O)[C@H]1O [XEROPHILUSIN X] | > 10 | > 10 | > 10 |
| C=C1C(=O)[C@@]23[C@@H]4O[C@H]5O[C@@]2(O)[C@@H](O)[C@@H]2C(C)(C)CCC[C@]52[C@@H]3CC[C@@H]14 [XEROPHILUSIN B] | 4.1 | 3.9 | 0.4 |
| C=C1C(=O)[C@]23C[C@H]1C[C@@H](O)[C@H]2[C@]12CCC[C@@](C)(COC(C)=O)[C@H]1[C@H](O)[C@]3(O)OC2 [LONGIKAURIN D] | 0.56 | 0.56 | 0.34 |
| C=C1C(=O)[C@]23[C@H](O)[C@H]1CC[C@H]2[C@]12CCC[C@@](C)(COC(C)=O)[C@H]1[C@H](O)[C@]3(O)OC2 [LONGIKAURIN B] | 1.6 | 1.2 | 0.49 |
